Screens from PubChem BioAssay.
PAD4 FP inh = blocks human protein arginine deiminase 4. Q9UM07. recombinant PAD4, RCA probe fluorescence polarization. inhibition, % at 6.36 µM. 330,000 compounds, 0.41% hits;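 active = percent inhibition above a cutoff equal to the mean of all tested compounds plus 3 SD, cut at about 15% in these data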;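 also: 0% = PAD4 with RCA probe and DMSO and 100% = probe without PAD4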
TCR-CD3 inh = blocks the human TCR-CD3 interaction; inhibition, % at 9.4 µM; 360,000 compounds, 0.37% hits; TAMRA-labeled TCR probe fluorescence, biochemical; AID 651800; in the data active = inhibition above about 19%;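 also: recombinant mutant TCR 2C K166C tagged with TAMRA read by polarization; 0% = receptor in buffer alone and 100% = receptor with positive control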
PRMT1 inh = inhibitors of human PRMT1 | 370,000 compounds, 1.3% hits | recombinant PRMT1, activity-based probe fluorescence polarization | AID 652257 | Q99873 | inhibition, % at 2.79 µM;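 active = inhibition above about 21% made by adding two undisclosed values, limit read from the data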
Target sequence (Q99873 whole entry, looked up): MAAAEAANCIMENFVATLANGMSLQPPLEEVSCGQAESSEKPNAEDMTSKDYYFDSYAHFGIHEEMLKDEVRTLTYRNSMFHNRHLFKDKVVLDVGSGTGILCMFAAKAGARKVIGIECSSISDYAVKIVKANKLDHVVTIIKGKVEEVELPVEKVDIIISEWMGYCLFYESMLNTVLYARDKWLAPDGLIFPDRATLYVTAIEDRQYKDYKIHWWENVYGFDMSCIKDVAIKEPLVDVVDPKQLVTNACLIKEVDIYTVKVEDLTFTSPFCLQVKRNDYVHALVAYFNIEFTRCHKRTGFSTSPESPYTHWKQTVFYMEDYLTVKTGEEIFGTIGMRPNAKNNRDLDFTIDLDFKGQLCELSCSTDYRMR
SIAE primary = blocks human sialic acid acetylesterase; Q9HAT2; SIAE FP-Rh probe binding, fluorescence polarization; inhibition, % at 9.66 µM; 370,000 compounds, 0.69% hits;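 active = inhibition above a cutoff: mean of compounds within the control limits plus 3 SD of those, cut at about 17% in these data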;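 also: 0% = plate median of compound wells and 100% = probe without SIAE protein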
HTRA1 inh = inhibitors of human serine peptidase HTRA1 | recombinant HTRA1, FP-rhodamine activity-based probe, fluorescence polarization | inhibition, % at 5.96 µM | 340,000 compounds, 0.5% hits; in the data active = inhibition above about 36%;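 also: 0% = enzyme with DMSO and 100% = wells lacking enzyme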
ABHD4 inh = inhibits mouse alpha/beta hydrolase domain 4; Q8VD66; purified mABHD4, FP-Rh probe fluorescence polarization; inhibition, % at 8.92 µM; 370,000 compounds, 0.54% hits; AID 720543;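 active = inhibition exceeding the mean over every tested compound plus 3 SD, cut at about 30% in these data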;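 also: 0% = plate median of compound wells and 100% = S159A mutant with DMSO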
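Assay system: wild-type mouse ABHD4 protein; compound: single nominal dose of 8.92 µM, 0.89% DMSO final; schedule: 45 min + 60 min at 25 °C; measured by: FP readout, ex 525 nm / em 598 nm; evaluation: % inhibition of FP-Rh probe binding versus controls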
PAD4 FP conf = PAD4 (human) inhibition, confirmed. shares compounds with PAD4 FP inh. recombinant PAD4, RCA probe fluorescence polarization. inhibition, % at 6.36 µM. AID 488796. 1,200 compounds, 28% hits;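 active = mean inhibition across replicates above the hit cutoff set by the earlier primary screen, cut at about 15% in these data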;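 also: inhibitors block active-site labeling by the probe so polarization falls; 0% = PAD4 with probe and DMSO and 100% = probe without PAD4 enzyme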
An asterisk follows results filed as active; . = no result shown. An excerpt weighted towards active compounds, which were near 2.9% of everything screened.

SMILES	PAD4 FP inh	TCR-CD3 inh	PRMT1 inh	SIAE primary	HTRA1 inh	ABHD4 inh	others
CC(C)C[C@H]1N=C(c2ccccc2)c2ccccc2N(CC(=O)NC(C)(C)C)C1=O	.	.	-2	3	.	8
O=C(NC1CCCCC1)N1Cc2cc(Br)ccc2-n2nncc2C1	.	9	-3	-3	.	-1
O=S(=O)(c1ccc(Cl)cc1)N1Cc2ccc(Br)cc2-n2nncc2C1	.	-6	4	2	.	2
COC(=O)C1=C[C@H]([C@@H](C)[C@H](OC)c2ccccc2Br)[C@@H]2[C@H]1c1ccccc1N2C	.	.	-3	8	.	2
CN(C)CCN=Cc1c(O)n(Cc2ccco2)c(=O)[nH]c1=O	-7	-5	-1	-1	-2	-1
Cc1cc(N2CCCC2)ccc1C=C(C#N)C#N	1	-3	3	-17	-1	-3
O=C1NC(=O)N(Cc2ccccc2)C(=O)/C1=C/c1cnc(-c2ccccc2)nc1	-7	3	7	-4	-2	-2
O=C(NCCN1CCC2(CC1)C(=O)NCN2c1cccc(F)c1)c1ccc2ccccc2c1	.	-7	-2	4	.	27
CC(NC(=O)OC1CC2CCC1(C)C2(C)C)P(=O)(Oc1ccccc1)Oc1ccccc1 (stereo unspecified)	.	.	-2	-3	.	0
COc1ccc(/C=C2\C(=O)NC(=S)N(C)C2=O)cc1C	-1	0	45*	-9	9	4
CN1C(=O)C(=Cc2ccccc2Oc2ccc(Cl)cc2)C(=O)N(C)C1=O	-3	7	21*	3	-16	-3
O=C(NCCN1CCC2(CC1)C(=O)NCN2c1ccccc1)c1ccc(F)cc1	.	-10	3	8	.	6
CCOP(=O)(OCC)C(NC(=O)c1cccc2ccccc12)C(Cl)(Cl)Cl (stereo unspecified)	1	6	0	-12	0	-2
Cc1ccc(-n2c(C)cc(/C=C3/C(=O)NC(=O)N(Cc4ccco4)C3=O)c2C)cc1	-4	1	17	-9	-8	-5
CCOC(=O)[C@]1(C#N)[C@@H]2C=CC(C(C)=O)=CN2[C@@H](C(N)=O)[C@@H]1c1ccsc1	4	-3	15	17*	-5	19
COc1cc(C2c3cc4c(cc3CC3COC(=O)C32)OCO4)cc(OC)c1OC (stereo unspecified)	-2	-1	22*	1	-2	5
CC1=C(C(=O)O)N2C(=O)[C@@H](NC(=O)CCCC(=O)O)[C@H]2SC1	-3	-14	23*	-8	-3	0
O=C1NC(=O)C(Sc2ccccc2[N+](=O)[O-])C(=O)N1	-1	3	57*	6	16	13
CC(C)C[C@H]1C(=O)N2CCC[C@H]2[C@]2(O)O[C@](NC(=O)[C@@H]3C=C4c5cccc6[nH]cc(c56)C[C@H]4N(C)C3)(C(C)C)C(=O)N12	7	.	.	.	42*	.
C[C@]12CC[C@@H](O)CC1=CCC1C2CC[C@@]2(C)C1C[C@@H](F)[C@H]2O (stereo partly specified)	.	-3	-1	-1	0	-2
COC(=O)C1=C(c2cccc(OCc3ccccc3)c2)C[C@@H]2CC[C@H]1N2C(=O)NCc1ccc(OC)cc1	1	1	-1	-9	-35	-2
Cc1c(CCC(=O)N2C[C@H]3C[C@@H](C2)c2cccc(=O)n2C3)c(=O)oc2c(C)c(O)ccc12	.	-3	-2	6	.	0
Cc1cccc(N2C(=O)/C(=C/c3ccc(CN(CCC#N)S(C)(=O)=O)o3)C(=O)NC2=S)c1	-14	-1	41*	-3	6	11
Nc1c(C(=O)NC2CCCC2)c2nc3ccccc3nc2n1CC1CCCO1 (stereo unspecified)	19*	6	-1	-2	-23	5
CC[C@H](C)/C=C(C)/C=C/C1=CC2=C(Cl)C(=O)[C@@](C)(OC(C)=O)C(=O)C2=CO1	9	.	.	.	78*	.
SMILES	PAD4 FP inh	TCR-CD3 inh	PRMT1 inh	SIAE primary	HTRA1 inh	ABHD4 inh	others
O=P(/C=C1\OCc2ccccc21)(Oc1ccccc1)Oc1ccccc1	.	-1	12	0	.	-14
COc1ccc([C@@H]2C[C@H]3[C@@H](CN2)CON3C)cc1	.	.	0	-2	.	1
CCCNC1=C(C)C(=O)C2=C(C1=O)C(COC(N)=O)[C@]1(OC)C3NC3CN21 (stereo partly specified)	-2	27*	6	10	12	22
O=C1CC=C2C3CC4N(CCC45c4cc(O)c(O)cc4N1C25)CC3=CCBr (stereo unspecified)	.	50*	16	4	11	20
CN1/C(=C\C=C\C2=[N+](C)c3ccc4ccccc4c3C2(C)C)C(C)(C)c2ccccc21	119*	.	.	.	.	.
CC1CCN(C(CC(=O)c2ccccc2)C(=O)c2ccccc2)CC1 (stereo unspecified)	.	4	72*	1	-27	-6
O=C1NC(=S)N(C2CC2)C(=O)/C1=C/c1ccc2c(c1)CCN2CCCCl	-6	-3	35*	-8	23	8
Cc1cccc(C)c1-n1nnnc1C(c1cccc2ccccc12)N1CCC2(CC1)C(=O)NCN2c1ccccc1 (stereo unspecified)	.	-5	-4	2	.	1
COc1ccc2c(c1)c(C(=O)O)c(C)n2CC(C)C	0	9	-3	-9	-2	9
C[N+]1=C(N)NC2=C3CCCCC3ONC2C1 (stereo unspecified)	.	.	3	10	.	5
O=C(NCCN1CCC2(CC1)C(=O)NCN2c1ccccc1)c1ccccc1F	.	-1	-1	2	.	6
CCn1c(O)c(C=Nc2cc(Cl)ccc2Cl)c(=O)n(CC)c1=O	-6	7	22*	5	4	0
CCOC(=O)c1c(NS(=O)(=O)c2ccccc2)n(CCCOC)c2nc3ccccc3nc12	79*	-6	3	-7	7	4	PAD4 FP conf=-5
CN1CCN(c2ccc([N+](=O)[O-])c3no[n+]([O-])c23)CC1	-10	1	112*	-14	-23	-5
CC(=O)c1ccc2c(c1)C1C(Cl)C(Sc3ccccc3[N+](=O)[O-])CC1C(c1ccccc1)N2 (stereo unspecified)	-9	6	17	18*	17	24
COc1cc2c(cc1OC)-c1c(OC)c(OC)cc3c1[C@H](C2)N(C)CC3	23*	-3	0	10	15	17	PAD4 FP conf=9
CC(C)CNC(=O)c1c(N)n(Cc2ccco2)c2nc3ccccc3nc12	-31	-8	40*	-3	-27	0
COC(=O)C1=C(c2ccc(OCc3ccccc3)cc2)C[C@@H]2CC[C@H]1N2C(=O)NCc1ccccc1	-4	7	-2	-5	-23	21
